Assay results as given in ChEMBL document CHEMBL4513216, “Probing the Open Global Health Chemical Diversity Library for Multistage-Active Starting Points for Next-Generation Antimalarials” (ACS Infect Dis, 2020).

Assay: Toxicity liver stage against HepG2, at 10uM
Format: cell-based
Design: test concentration 10 uM, cell line HepG2-A16-CD81EGFP
Details: human, HepG2-A16-CD81EGFP cells; read-out: INHIBITION
Method in brief: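 Uninfected HepG2-A16-CD81EGFP cells, 3 × 10^3 per well, 1536-well, plated on prespotted compound at 10 μM final, parasite-free screening media added to match infected plates; puromycin 10 μM positive, DMSO 0.5% negative; run in parallel with 48 h PbLuc assay at 37 °C, 5% CO2; viability by CellTiter-Glo luminescence, normalized to controls.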

SMILES	cytotoxicity at 10 µM [%]
COc1ccc(OC)c(CNc2c(O)c(=O)c2=O)c1	7.08
CC(=O)N1N=C(c2ccco2)OC1C(=O)NCCc1ccc(O)cc1 (stereo not given)	-1.19
Cc1cc(C)nc(N2CCC(C(=O)Nc3ncc[nH]3)CC2)n1	4.47
CCOc1ccc(NC(=O)Nc2cc(N3CCCCC3)ncn2)cc1	2.21
CCOCc1cncc2c1CCN(S(=O)(=O)c1ccc(C)cc1)C2	11.2
O=C(Cc1cccs1)N1CCc2nnc(COc3cncnc3)n2CC1	8.61
CC(C)N1c2sc(-c3ccsc3)nc2CC1C(=O)NC1CCCC1 (stereo not given)	9.1
Cc1noc([C@@]23CCO[C@@H]2CCN(C(=O)CCC(C)C)C3)n1	10.3
COCCC(=O)N1CCC2(CCCN2Cc2cccc(Cl)c2)C1 (stereo not given)	10.6
CNC(=O)C1Cn2ccnc2C2(CCN(C(=O)c3ccccn3)CC2)O1 (stereo not given)	-144
COc1cccc(CNc2c(C)cnc3c2c(=O)n(C)c(=O)n3C)c1	21.1
CC(=O)N1CCC2(CC1)CC[C@@]1(C(=O)N(C)C)CN(S(C)(=O)=O)C[C@@H]21	-1.56
CCN(CC)C(=O)c1ccn(COc2cccc(Cl)c2Cl)n1	49.4
Cc1cc(C)n(CCC(=O)N2CCC(c3nc(C)no3)CC2)n1	23.3
Cc1noc(C2CCCN(C(=O)c3cc(-c4ccccc4)on3)C2)n1 (stereo not given)	-7.14
CCn1nc(C)c2nc(C(C)C)nc(NCC(C)C)c21	15.5
Cc1noc(C)c1-c1nc(C2CCCN(C(=O)C(C)C)C2)ccc1CO (stereo not given)	0.983
CC(C)CC(NC(=O)c1ccco1)c1nc2cccnc2n1C (stereo not given)	6.08
CN1CC(=O)N(C2CCNCC2)Cc2c(NCC(C)(C)C)ncnc21	6.2
CC1CCCCN1C(=O)c1ccc(=O)[nH]n1 (stereo not given)	3.95
CC(C)c1nc(CS(=O)(=O)Cc2noc(C3CC3)n2)cs1	6.16
CN1CCN(c2ccc(NCc3ccc([S+](C)[O-])cc3)cn2)CC1 (stereo not given)	9.84

SMILES	cytotoxicity at 10 µM [%]
Cc1nn(C)c(C)c1CC(=O)NCC1(C(N)=O)CCOCC1	0.63
CCc1c(NCc2ccncc2)cnn1CC(C)C	7.81
Cc1ccc(NCCCNC(=O)NCc2c(C)cc(C)[nH]c2=O)nc1	-45.2
CS(=O)(=O)c1ccc2c(c1)N(C(=O)Cc1ccc(F)cc1)CCC2	9.95
CCc1ccc(O)c(C(=O)N2CCN(CC(=O)N(C)C)CC2)c1	2.8
O=S(=O)(Cc1ccccc1)NCC1CCCN(Cc2cccs2)C1 (stereo not given)	3.3
CCS(=O)(=O)N(C)C1CCN(C(=O)c2ccc(Cl)cc2)CC1	-5.87
CCN1CCN(C(=O)c2ccnc(N(C)C)c2)CC1	-0.0916
CCC(C)(CC)NC(=O)COc1nn(C)c2nc(C)cc(C)c12	-6.17
CNC(=O)Cc1coc(-c2ccc(F)cc2)n1	-4.15
COc1cc(C(=O)N(Cc2cccs2)C2CC2)cc2c1OCCO2	8.45
Cc1cc(CN(Cc2cccnc2)CC2CCCO2)on1 (stereo not given)	-7.03
Cc1nc(C)c(CC(=O)NCc2cccnc2OC2CCCC2)c(=O)[nH]1	-5.87
CCC(NCc1ncc[nH]1)c1nc(C(F)(F)F)cs1 (stereo not given)	8.02
COC(=O)CN1CCSC(c2ccccc2)C1 (stereo not given)	17.8
COc1ccc(C(=O)NCCCNc2ncccn2)cc1F	-10.5
COc1ncccc1C(=O)N1CCCC1c1nc(-c2ccccc2)n[nH]1 (stereo not given)	-8.76
N#CCCN(Cc1cccnc1)C(=O)Cc1ccc(-n2cnnn2)cc1	2.32
COc1ccc(N(Cc2ccco2)C(=O)C2CCOC2)cc1F (stereo not given)	-10.8
CSc1ccc(C)c(C(=O)Nc2c(C(N)=O)n[nH]c2C)c1	3.36
Cc1cccc2c1NC1(CCOCC1)NC2=O	-49.6
CC(c1ncc(-c2ccccc2)o1)N1CCN(C(=O)N(C)C)CC1 (stereo not given)	-12.1

SMILES	cytotoxicity at 10 µM [%]
CC(C)C(C)(C#N)NC(=O)Cn1cc(-c2ccccc2)cn1 (stereo not given)	8.34
Cc1ccc2cc(C(=O)N3CCCN(C)CC3)ccc2n1	-54.3
Cc1ccc(N2CCC3(CCN(Cc4csc(C)n4)C3=O)C2)nn1 (stereo not given)	-111
c1cc(CN2CCCC3(CCN(CC4CCCO4)CC3)C2)n[nH]1 (stereo not given)	-101
CC(=O)N1CCn2c(C(=O)N(C)C)cnc2C1	1.54
O=C1CC(c2ccncc2)C2(CCN(CCO)CC2)N1 (stereo not given)	-3.4
OC(c1cccs1)C1CCN(c2ncccn2)CC1 (stereo not given)	-52.5
Cc1nc2c(c(=O)[nH]1)CN(C(=O)CCC1CCCN(C)C1)C2 (stereo not given)	-7.76
Cc1cccc(=O)n1CCC(=O)N1CC[C@@](O)(C2CCC2)[C@H](C)C1	5.8
COC(=O)C1CCN(CC2(c3ccc(C)cn3)CCNCC2)CC1	-0.471
CN1CCCCC1CCC(=O)NCCCn1nccc1C1CC1 (stereo not given)	-22.9
Cc1cccc(OC2CCN(c3nc(N)nc4[nH]cnc34)CC2)c1	35.4
CC(C)Cc1ncc2c(n1)CN(c1nc(N(C)C)nc3c1CCCC3)C2	2.27
CCn1nc(C)c(NC(=O)CN2CCC(c3ccccc3Cl)C2)c1C (stereo not given)	-7.58
O=C1CCC2(CCN(c3cccc(C(F)(F)F)n3)CC2)CN1CCO	-18.2
CN1CCc2[nH]nc(C(=O)N3CCCC4(CN(C)C(=O)O4)C3)c2C1 (stereo not given)	-53.6
CCN(C)C(=O)c1cccc(S(=O)(=O)NCCc2csc(N)n2)c1	-45.2
O=C(CNCC1(O)CCCN(Cc2cccc(F)c2F)C1=O)NC1CC1 (stereo not given)	-4.02
CN(C)C(=O)N1CCCC(C(=O)N(C)CCCc2cnn(C)c2)C1 (stereo not given)	-0.645
COCC(NC1CCSCC1)c1ccnn1C (stereo not given)	13.5
CCc1cn[nH]c1C1CCCN(C(=O)c2ncoc2C(C)C)C1 (stereo not given)	1.86
O=C(CCc1nc2ccccc2[nH]1)NC1CCOC2(CCOCC2)C1 (stereo not given)	9.64

SMILES	cytotoxicity at 10 µM [%]
CCc1cc(N[C@@H](CC(C)C)C(N)=O)n2nc(C)c(C)c2n1	7.33
O=C(NCCc1ccccc1)c1cccc(S(=O)(=O)NC2CCOC2)c1 (stereo not given)	3.52
CNS(=O)(=O)c1ccc(CN2CCCN(c3ccccc3)CC2)cc1	10.9
CC(C)OC(=O)N1CCC(Cc2cccc(C(N)=O)c2)C1 (stereo not given)	7.56
CCOC(=O)c1coc(N2CCN(Cc3cccc(OC)c3)C(=O)C2)n1	-1.83
Cc1ncsc1-c1nc(CC2CCN(C)CC2)nn1Cc1ccccc1	10.2
CN(C)CC1(O)CCCN(Cc2ccccc2OCC(=O)N(C)C)C1 (stereo not given)	-1.21
CC(C)[C@@H]1CN(C(=O)CN(C)Cc2ccccc2)C[C@H]1C(=O)O	-3.99
CC(C(=O)N1CCn2cncc2C1)N1CCCC1 (stereo not given)	6.38
COc1cccc2c1OCC(C(=O)NCc1c(C)noc1C)C2 (stereo not given)	-15.5
CCC(Nc1nc(C(C)C)nc2c1cnn2C)c1ccncc1 (stereo not given)	-48
CCOCCC(=O)N1CCCC(c2ncc[nH]2)C1 (stereo not given)	-9.43
O=C(CCc1ccccc1)C1CCCN(C(=O)c2ncc(F)cc2F)C1 (stereo not given)	-17.4
Cc1ccc(-c2nc(CNC3CCc4ncnn4C3)cs2)cc1 (stereo not given)	-9.27
CCCc1nc(CNCC2CCCN2c2cccnn2)cs1 (stereo not given)	-7.07
CC(C(=O)N1CCCN(Cc2cnn(C)c2)CC1)n1ccnc1 (stereo not given)	-13.8
Cc1cc(C)c(CNC(=O)NC(C)c2ccc3c(c2)CCC3)c(=O)[nH]1 (stereo not given)	27.4
CCOC(C)C(=O)N1CCCN(Cc2csc(CC)n2)CC1 (stereo not given)	-13
Cc1cnc(CN(C)C2CCN(CCCc3cnn(C)c3)C2)o1 (stereo not given)	2.61
O=C(CN1CCc2cncnc2C1)Nc1ccc(Cl)cn1	-3.24
COc1cc(S(=O)(=O)N2CCc3ccccc32)cc(C(=O)O)c1OC	-7.54
CCc1cccc(N2CCC(NC(=O)C3CCCO3)CC2)c1 (stereo not given)	-14.3

SMILES	cytotoxicity at 10 µM [%]
N#Cc1ccccc1OCCN1CCCC1Cn1cncn1 (stereo not given)	-10.7
COCCc1noc(CN2CCc3nn(C(C)C)c(=O)cc3C2)n1	-14.9
CCOc1cc(C)nc(N2CCN(C(=O)c3ccc[nH]3)CC2)n1	-4
CC(C)c1nc2c(n1C)CCN(Cc1nc(-c3ccsc3)no1)C2	-6.46
Cc1ccc(-n2nnc(C(=O)Nc3cc(C)nn3C)c2C2CC2)cc1	0.888
Cc1cc(CNc2cc(Cl)ccc2OCCS(C)(=O)=O)no1	-2.27
CCn1ncc2c1CCCC2NCc1cc(Cl)c(OC)c(OC)c1 (stereo not given)	24.4
Cc1ccc(C(=O)N2CCCC(C(=O)N3CCCCC3)C2)c(O)c1 (stereo not given)	-7.52
CCCn1nc2c(cc1=O)CN(CCCS(N)(=O)=O)CC2	-2.48
CC(C)(C)C(O)CN1CCN(C(=O)c2cccc3ncccc23)CC1 (stereo not given)	4.67
Cc1cnccc1-c1cnn(CCNC(=O)c2ccncc2)c1C1CC1	6.95
C[C@@H]1CN(Cc2ccsc2)C[C@]12CCN(Cc1cccnc1)C2=O	7.62
CCC(N)C(=O)N1CCC(OCc2ccc(Cl)c(Cl)c2)CC1 (stereo not given)	-12
Cc1ccc(C(=O)N2CC3(CCCCC3)c3cc(C(=O)O)ccc32)cn1	11.2
CCCN1CCC(c2nc3ccc(-c4cccc(F)c4)cn3n2)CC1	-125
Cc1noc(C)c1CN1CCOCC12CCN(c1ncccn1)CC2	-104
CN1CCCN(C(=O)c2cc(-c3cc[nH]n3)n3ccccc23)CC1	11
O=C(C1=CCCC1)N1C[C@H]2CCC[C@@]2(COCc2ccncc2)C1	2.78
Fc1cccc(-c2nnn3c2COCC(CNCc2nccs2)C3)c1 (stereo not given)	-112
CN1C(=O)[C@@H]2CC[C@H]1CN(Cc1cccc(OCc3ccccn3)c1)C2	5.52
c1ccc(-c2cc(CN3C[C@H]4CC[C@@H](C3)N(CC3CC3)C4)on2)cc1	-4
CC(C)Cn1cc2nc(N3CCCC3)[nH]cc-2c1=O	9.6
